The entries come from a sample that favours hits as a whole.
GASC1 inh = blocks human GASC-1 (KDM4C) demethylase activity. Q9H3R0. GST-KDM4C 2-372, H3K9me3 peptide, LANCE TR-FRET. inhibition, % at 12.5 µM. 96,000 tested, 0.15% active;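 active = mean replicate inhibition above about 25%, with at least 55% of replicates also reaching it, limit read from the data, passing the limit was not always enough; inconclusive = only one of those two conditions met; inactive = neither condition met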
Target sequence (Q9H3R0 2-372 limits assumed): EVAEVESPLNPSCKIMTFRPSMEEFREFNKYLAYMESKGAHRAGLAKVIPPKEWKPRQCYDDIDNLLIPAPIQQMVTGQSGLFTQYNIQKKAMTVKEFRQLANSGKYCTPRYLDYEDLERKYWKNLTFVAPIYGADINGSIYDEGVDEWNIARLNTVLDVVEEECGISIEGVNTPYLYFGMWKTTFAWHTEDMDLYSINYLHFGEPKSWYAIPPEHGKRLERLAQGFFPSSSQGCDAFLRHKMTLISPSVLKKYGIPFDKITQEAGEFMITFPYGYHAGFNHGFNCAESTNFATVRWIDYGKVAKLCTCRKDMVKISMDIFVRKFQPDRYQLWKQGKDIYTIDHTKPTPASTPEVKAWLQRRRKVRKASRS
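Test system – GST-tagged GASC-1 (JMJD2C) catalytic fragment, aa 2-372 · Medium – HEPES buffer, pH 7.5, plus ascorbate · Reagent – H3K9me3 peptide with Fe(II)/2OG · Compound – one test concentration per compound · Timing – 30 min reaction, 60 min detection, RT · Technique – TR-FRET with Eu antibody and ULight streptavidin, EDTA stop · Read-out basis – inhibition from TR-FRET ratio decrease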
T cruzi growth-1 = inhibitors of T. cruzi proliferation; T. cruzi beta-gal in NIH3T3, GalScreen luminescence, 90 h; inhibition, % at 8.34 µM; 77,000 tested, 5.9% active;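 active = mean inhibition above about 93%, with at least 55% of replicates each passing it, limit read from the data, passing the limit was not always enough; inconclusive = only one of those two conditions holds; inactive = neither condition holds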
IDH1 R132H inh = IDH1 R132H (human) inhibition; O75874; IDH1 R132H reductase, diaphorase/resazurin fluorescence, 60 min; inhibition, % at 10 µM; 70,000 tested, 0.18% active; AID 624101; in the data active = inhibition above about 34%; inconclusive = no clear call, values can overlap the other calls; inactive = below about 11%;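 also: 0% = DMSO and 100% = no enzyme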
T cruzi growth-2 = blocks T. cruzi growth in NIH3T3 host cells; shares compounds with T cruzi growth-1; T. cruzi beta-gal in NIH3T3, GalScreen luminescence, 90 h; inhibition, % at 8.35 µM; 5,600 tested, 72% active; AID 651739;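 active = mean replicate inhibition above about 95% and at least 55% of replicates individually reaching it, limit read from the data; inconclusive = only one of the two criteria is met; inactive = neither criterion is met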
T cruzi growth-3 = inhibitors of T. cruzi proliferation | AID 651740 | shares compounds with T cruzi growth-1 | inhibition, % at 2.09 µM | 5,600 tested, 21% active | T. cruzi beta-gal in NIH3T3, GalScreen luminescence, 90 h;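 active = mean inhibition above about 95%, with at least 55% of replicates also reaching it, limit read from the data; inconclusive = meets just one of the two conditions; inactive = meets neither condition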;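 also: plate controls were neutral control median for no effect and positive control median for full effect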
3T3 cytotox = cytotoxicity in mouse NIH/3T3 fibroblasts; cytotoxicity (signal decrease), % at 8.35 µM; NIH/3T3 viability, CellTiter-Glo ATP luminescence, 90 h; shares compounds with T cruzi growth-1; 5,600 tested, 14% active;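 active = mean signal decrease across replicates above about 35% based on untreated-well scatter, with enough replicates individually passing, limit read from the data; inconclusive = no rule stated though some were filed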;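 also: 0% = median of neutral control wells and 100% = median of positive control wells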
3T3 cytotox 2 = cytotoxicity in mouse NIH/3T3 fibroblasts; shares compounds with T cruzi growth-1; 5,600 tested, 56% active; NIH/3T3 viability, CellTiter-Glo ATP luminescence, 90 h; inhibition, % at 24.9 µM; AID 651744;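 active = mean loss of cell viability signal at or above a set limit, and enough replicates individually reaching it; inconclusive = meets only the mean limit or only the replicate share; inactive = meets neither condition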;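 also: 0% = median of neutral control wells and 100% = median of positive control wells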
* hit, by the source's call.

What do the screens show for `COc1ccc(-c2ccc3c(c2)O[C@@H](CN(C)CC2CCOCC2)[C@H](C)CN([C@@H](C)CO)S3(=O)=O)cc1`?
GASC1 inh: 15; T cruzi growth-1: 93*; IDH1 R132H inh: 0; T cruzi growth-2: 100*; T cruzi growth-3: 101*; 3T3 cytotox: 51*; 3T3 cytotox 2: 67*

What do the screens show for `C[C@@H]1CN([C@H](C)CO)C(=O)c2cc(NS(=O)(=O)c3ccc(Cl)cc3)ccc2O[C@@H](C)CCCCO[C@@H]1CN(C)S(=O)(=O)c1cccs1`?
GASC1 inh: 0; T cruzi growth-1: 101*; T cruzi growth-2: 116*; T cruzi growth-3: 79; 3T3 cytotox: -13; 3T3 cytotox 2: 12

How did C[C@@H]1CN([C@@H](C)CO)C(=O)c2cccc(NC(=O)c3ccncc3)c2O[C@H]1CN(C)Cc1ccncc1 do in these assays?
GASC1 inh: -2; T cruzi growth-1: 61; IDH1 R132H inh: 0

Results for O=C(NCc1ccccn1)[C@H]1[C@H](CO)[C@H]2Cn3c(ccc(C4=CCCC4)c3=O)[C@@H]1N2Cc1cccnc1 ?
GASC1 inh: 0; T cruzi growth-1: -43

What do the screens show for `COc1ccccc1C1C(C(=O)Nc2ccc(C)cc2C)=C(C)Nc2nnnn21` (configuration not stated)?
IDH1 R132H inh: 0

Results for C[C@@H]1CN([C@@H](C)CO)C(=O)c2cc(NC(=O)Cc3ccccc3)ccc2O[C@H]1CN(C)Cc1ccc(C(F)(F)F)cc1 ?
GASC1 inh: 0; T cruzi growth-1: inconclusive; IDH1 R132H inh: 3; T cruzi growth-2: 101*; T cruzi growth-3: 65; 3T3 cytotox: 17; 3T3 cytotox 2: 60*

Results for CCCC#Cc1ccc2c(c1)O[C@@H](CN(C)Cc1cccnc1)[C@@H](C)CN([C@@H](C)CO)S2(=O)=O ?
GASC1 inh: 1; T cruzi growth-1: 96*; IDH1 R132H inh: 53*; T cruzi growth-2: 99*; T cruzi growth-3: 72; 3T3 cytotox: 33; 3T3 cytotox 2: 18

What do the screens show for `C[C@@H]1CN([C@@H](C)CO)C(=O)c2cc(NS(=O)(=O)c3ccc(F)cc3)ccc2O[C@@H](C)CCCCO[C@H]1CN(C)S(=O)(=O)c1ccc(Cl)cc1`?
GASC1 inh: 0; T cruzi growth-1: 106; IDH1 R132H inh: 0

Results for COc1ccc(C#Cc2ccc3c(c2)[C@@H]2[C@@H](CCN2S(=O)(=O)c2ccccc2C)[C@@H](CO)N3)cc1 ?
GASC1 inh: 1; T cruzi growth-1: 97*; T cruzi growth-2: 109*; T cruzi growth-3: 91; 3T3 cytotox: 7; 3T3 cytotox 2: 55*

How did C[C@@H]1CN([C@H](C)CO)C(=O)c2cc(NC(=O)Cc3ccccc3)ccc2O[C@@H]1CN(C)Cc1ccc(C(F)(F)F)cc1 do in these assays?
GASC1 inh: 0; T cruzi growth-1: 34; IDH1 R132H inh: -1

What do the screens show for `C[C@@H]1CCCCO[C@@H](CN(C)C(=O)Nc2ccc3c(c2)OCO3)[C@@H](C)CN([C@H](C)CO)C(=O)c2cc(NS(=O)(=O)c3ccc(Cl)cc3)ccc2O1`?
GASC1 inh: -1; T cruzi growth-1: 14; IDH1 R132H inh: -1

Results for C[C@@H]1CN([C@@H](C)CO)C(=O)c2cc(NC(=O)Nc3ccccc3)ccc2O[C@@H](C)CCCCO[C@@H]1CN(C)C(=O)c1ccccc1 ?
GASC1 inh: -2; T cruzi growth-1: -2; IDH1 R132H inh: 0

What do the screens show for `Cc1ccc(S(=O)(=O)N2CC[C@@H]3[C@H](CO)Nc4ccc(C#Cc5cccc(F)c5)cc4[C@@H]32)cc1`?
GASC1 inh: -1; T cruzi growth-1: 71

Results for CC=Cc1ccc2n(c1=O)C[C@H]1[C@H](CO)[C@@H](C(=O)NCCC)[C@@H]2N1C(=O)c1ccncc1 (mixture of isomers) ?
GASC1 inh: 0

What do the screens show for `NS(=O)(=O)c1ccc(CNC(=O)c2cc(-c3ccccn3)nc3ccc(Cl)cc23)cc1`?
IDH1 R132H inh: -1

Results for C[C@H](CO)N1C[C@H](C)[C@@H](CN(C)S(=O)(=O)c2ccc(Cl)cc2)OCc2cnnn2CCCC1=O ?
GASC1 inh: 1; T cruzi growth-1: 7; IDH1 R132H inh: -2

How did CCS(=O)(=O)Nc1ccc2c(c1)C(=O)N(C)[C@@H]1CC[C@@H](CC(=O)N[C@H]3CCN(Cc4ccccc4)C3)O[C@@H]1CO2 do in these assays?
GASC1 inh: -1; T cruzi growth-1: -17

How did COc1ccc(NC(=O)N(C)C[C@@H]2OCCCC[C@H](C)Oc3ccc(NC(=O)Nc4ccc5c(c4)OCO5)cc3C(=O)N([C@@H](C)CO)C[C@@H]2C)cc1 do in these assays?
GASC1 inh: -2; T cruzi growth-1: 44; IDH1 R132H inh: -5

What do the screens show for `C[C@@H]1CCCCO[C@H](CN(C)Cc2ccc3c(c2)OCO3)[C@H](C)CN([C@H](C)CO)C(=O)c2cc(NC(=O)c3ccncc3)ccc2O1`?
GASC1 inh: 5; T cruzi growth-1: 114*; IDH1 R132H inh: 2; T cruzi growth-2: 102*; T cruzi growth-3: 15; 3T3 cytotox: -4; 3T3 cytotox 2: -9

How did C[C@H](CO)N1C[C@H](C)[C@H](CN(C)CC2CC2)Oc2ccc(NS(=O)(=O)c3ccc(Cl)cc3)cc2C1=O do in these assays?
GASC1 inh: 8; T cruzi growth-1: -2; IDH1 R132H inh: 3

How did C[C@H](CO)N1C[C@H](C)[C@H](CN(C)C(=O)Nc2cccc3ccccc23)Oc2ncc(-c3cccc(C(F)(F)F)c3)cc2C1=O do in these assays?
GASC1 inh: 1; T cruzi growth-1: 107*; IDH1 R132H inh: 0; T cruzi growth-2: 100*; T cruzi growth-3: 54; 3T3 cytotox: 44*; 3T3 cytotox 2: 104*

What do the screens show for `N#C[C@@H]1[C@H](c2ccc(C3=CCCC3)cc2)[C@H](CO)N1C(=O)c1cccc(F)c1`?
GASC1 inh: 2; T cruzi growth-1: 78

Results for C[C@@H]1CN([C@H](C)CO)S(=O)(=O)c2ccc(-c3ccc(F)cc3)cc2O[C@@H]1CN(C)Cc1cccc(F)c1 ?
GASC1 inh: 3; T cruzi growth-1: 74

How did C[C@@H]1CN([C@@H](C)CO)C(=O)c2c(c3ccccc3n2C)-c2ccccc2CO[C@H]1CN(C)C(=O)Cc1ccccc1 do in these assays?
GASC1 inh: -2; T cruzi growth-1: 20

How did CN1c2ccc(-c3ccc(C#N)cc3)cc2[C@@H]2[C@@H](CCN2C(=O)CC2CC2)[C@@H]1CO do in these assays?
GASC1 inh: 0; T cruzi growth-1: inconclusive; T cruzi growth-2: 100*; T cruzi growth-3: inconclusive; 3T3 cytotox: 47*; 3T3 cytotox 2: 80*

How did CNC[C@@H]1Oc2ncc(C#CC3CCCC3)cc2C(=O)N([C@@H](C)CO)C[C@@H]1C do in these assays?
GASC1 inh: -1; T cruzi growth-1: 96; IDH1 R132H inh: 0

Results for CC1CCc2c(sc(NC(=O)Cn3nc(C(F)(F)F)c4c3CCCCC4)c2C#N)C1 (configuration not stated) ?
IDH1 R132H inh: 0

How did C[C@@H]1CN([C@@H](C)CO)C(=O)Cc2cc(NC(=O)Nc3ccc(C(F)(F)F)cc3)ccc2O[C@H]1CN(C)Cc1ccc2c(c1)OCO2 do in these assays?
GASC1 inh: -2; T cruzi growth-1: 93; IDH1 R132H inh: 0

Screens (PubChem BioAssay)
